A selection: hits, their analogues and other compounds. The true share with any hit is near 1.9%.
HCV NS3 hel inh: inhibitors of HCV NS3 helicase, primary screen, biochemical, Cy5 molecular beacon fluorescence. Hepatitis C virus NS3 helicase. NS3 helicase DNA unwinding. inhibition, % at 10.9 µM. 0.56% of 290,000 active. AID 1800, 2009;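 active means inhibition above the mean of all tested compounds plus 3 SD, set per campaign, cut at about 35% in these data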;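 further: 0% = DMSO wells and 100% = thioflavine S control wells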
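System: Hepatitis C virus NS3 helicase domain fragment enzyme | Reagent: Annealed dual-labelled DNA beacon duplex, ATP-started | Compound dosing: 10.9 µM single point, 0.8% DMSO | Incubation: 1 h reaction at 25 °C, ATP-initiated | Technique: Cy5 fluorescence | Evaluation: Percent inhibition from t60/t0 fluorescence ratio | Benchmarks: Low DMSO, high thioflavine S at 110 µM | Replication: Singlicate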
PP5 inh: PP5 phosphatase inhibitors, primary screen, biochemical, fluorescence. AID 1987, 2009. 0.18% of 320,000 active. purified PP5c, OMFP substrate fluorescence. inhibition, % at 6.7 µM. Serine/threonine-protein phosphatase 5 (Homo sapiens), P53041;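 active means inhibition above the campaign's mean inhibition across all tested compounds plus 3 SD, cut at about 9.5% in these data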;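 further: 0% = DMSO only and 100% = 100 µM cantharidin control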
Target sequence (P53041 whole entry, looked up): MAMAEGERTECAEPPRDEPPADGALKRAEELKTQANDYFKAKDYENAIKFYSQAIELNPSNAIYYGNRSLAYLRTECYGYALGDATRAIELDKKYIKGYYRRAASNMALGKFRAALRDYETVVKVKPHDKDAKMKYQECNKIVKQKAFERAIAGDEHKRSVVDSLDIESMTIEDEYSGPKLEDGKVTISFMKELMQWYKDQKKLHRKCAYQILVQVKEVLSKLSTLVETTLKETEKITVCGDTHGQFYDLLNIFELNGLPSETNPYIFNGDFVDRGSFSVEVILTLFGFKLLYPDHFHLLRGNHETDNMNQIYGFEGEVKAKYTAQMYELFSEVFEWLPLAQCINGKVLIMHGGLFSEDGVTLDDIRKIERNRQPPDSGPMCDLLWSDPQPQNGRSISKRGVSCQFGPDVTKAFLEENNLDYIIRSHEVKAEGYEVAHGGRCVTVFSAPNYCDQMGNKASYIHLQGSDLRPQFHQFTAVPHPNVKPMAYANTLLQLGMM
FID counter: compounds displacing fluorescent DNA intercalator, primary screen, artefact control for HCV NS3 helicase inhibitor project, biochemical, FID fluorescence | DNA fluorescent intercalator displacement | inhibition, % at 7.9 µM | 0.17% of 290,000 active | AID 1845, 2009; in the data active means inhibition above about 37%;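 further: 0% = vehicle and 100% = reference compound; higher means more ethidium bromide displaced from hairpin DNA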
PP1 counter: PP1-alpha phosphatase inhibitors, primary screen, counter-screen for PP5 inhibitor project, biochemical, fluorescence, OMFP substrate, single point. Serine/threonine-protein phosphatase PP1-alpha catalytic subunit (Homo sapiens), P62136. purified PP1alpha. inhibition, % at 6.7 µM. 0.9% of 320,000 active;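 active means inhibition above the mean inhibition of all tested compounds plus 3 SD, computed separately for each screening campaign, cut at about 15% in these data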
HIF activator: HIF pathway transcriptional activators, primary screen, cell-based, U2OS HRE-luciferase, luminescence. U2OS HRE-luciferase reporter; normalized: DMSO 0%, desferrioxamine 100%. activation, % at 7.5 µM (by protocol). 0.32% of 300,000 active;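 active means mean activation of at least 10% of the iron chelator positive control signal, with at least half of replicates also reaching 10%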
PP1 inh confirm: PP1 phosphatase inhibitors, confirmation, biochemical, fluorescence, OMFP substrate, triplicate; shares compounds with PP1 counter; inhibition, % at 6.7 µM; 52% of 1,900 active; purified PP1alpha;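 active means mean PP1 inhibition above a set limit taken from the earlier primary screen, cut at about 15% in these data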
PP5 counter: PP5 phosphatase inhibition by PP1 hits, confirmation, counter-screen for PP1 inhibitor project, biochemical, fluorescence, triplicate. inhibition, % at 6.7 µM. 4% of 1,900 active. purified PP5c, OMFP fluorescence. shares compounds with PP1 counter. AID 2360, 2010;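 active means mean PP5 inhibition over triplicate wells above about 9.5% taken from the earlier PP1 screen, limit read from the data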
An asterisk follows results filed as active; x = no result given.

SMILES	HCV NS3 hel inh	PP5 inh	FID counter	PP1 counter	HIF activator	PP1 inh confirm	PP5 counter
COc1ccc(Cn2c(SCc3ccc(C)cc3)nc3cc(OC)c(OC)cc3c2=N)cc1Cl	-94	6	-1	21*	-7	5	2
COc1cc2c(cc1OC)CN(CC(=O)Nc1ccc(Cl)c(S(=O)(=O)N(C)C)c1)CC2	-43	0	-7	-2	0	x	x
COc1ccc(C)cc1N(C(=O)c1ccco1)C(C(=O)NC1CCCC1)c1ccc(N2CCOCC2)cc1 (stereo not given)	2	-4	-50	-2	2	x	x
C#CCOCCOCCOCCNc1nc(N2CCN(C(=O)CCCCCCCCCCNC(=O)[C@H]([C@@H](C)CC)n3cc(CCCCCN)nn3)CC2)nc(N2CCN(C(=O)CCCCCCCCCCNC(=O)[C@H]([C@@H](C)CC)n3cc(CCCCN=C(N)N)nn3)CC2)n1	x	9	x	70*	x	45*	1
CCOC(=O)C1=C(C)NC(C)=C(C(=O)OCC)C1c1cccs1	-14	1	-22	0	x	x	x
CCCCNC(=S)N(CCCN(C)C)Cc1cc2cc3c(cc2[nH]c1=O)OCO3	-3	0	3	-5	0	x	x
COc1cc(/C=C2\SC(=N)N(c3ccc(F)cc3)C2=O)ccc1O	0	4	-1	26*	0	20*	-1
COc1ccc(C(=O)N/N=C/c2ccc3cccc(O)c3n2)cc1	-2	-4	-15	20*	0	5	2
COC(=O)c1ccc(/C=C/c2ccc3cccc(OC(C)=O)c3n2)cc1	-17	1	-6	20*	0	21*	-4
C#CCNC(=O)C1=C[C@H](C)C[C@H](OCc2ccc(CO)cc2)O1	x	0	x	4	1	x	x
CCc1cc(Cn2nc(-c3ccccc3)cc2C(=O)NCc2ccccc2OC)on1	x	2	x	-1	0	x	x
O=c1c(C(c2ccc(Cl)cc2)c2c(O)nc3n(c2=O)CCCS3)c(O)nc2n1CCCS2	4	1	-10	8	1	x	x
O=c1oc2cc([N+](=O)[O-])ccc2nc1/C=C(O)/C=C/c1ccccc1	22	3	-6	-3	0	x	x
CCOCCCNC(=O)NC(=O)CN1CCN(S(=O)(=O)c2ccc3c(c2)OCCO3)CC1	-9	0	-24	-2	0	x	x
C/C(=N\NC(=O)COc1ccc(C)cc1Br)c1cc([N+](=O)[O-])cs1	2	2	1	22*	0	23*	2
Cc1ccc(C(=O)NCCCN2CCOCC2)cc1Cl	25	-4	-3	18*	-31	-5	-4
CCOC(=O)C1=C(CSc2nc3ccccc3s2)NC(=O)NC1c1cc(C)ccc1C (stereo not given)	-27	4	-22	23*	0	8	-1
O=C(Nc1nnc(-c2ccco2)o1)c1ccc(Cl)s1	12	-2	-12	18*	0	3	-2
COc1ccc2nc(NC(=O)CN3C(=O)NC4(CCCCC4)C3=O)sc2c1	14	-6	-8	-8	1	x	x
Brc1ccccc1Cn1c(-c2cscn2)nc2ccccc21	-8	1	-20	2	-1	x	x
CCOC(=O)c1c(NC(=O)CSc2ncccn2)sc2c1CCN(Cc1ccccc1)C2	-80	x	12	x	0	x	x
O=C(COc1ccccc1)Nc1ccc(S(=O)(=O)N2CCCCCC2)cc1	8	0	-8	0	-1	x	x
O=c1cc(-c2ccc(O)c(-c3c(O)cc(O)c4c(=O)cc(-c5ccc(O)cc5)oc34)c2)oc2cc(O)cc(O)c12	5	1	2	31*	-1	21*	-2
CCn1c(SCC(=O)c2ccc3c(c2)Cc2ccccc2-3)nnc1-c1ccc(N)cc1	3	-1	-22	21*	0	20*	-3
CCCCC[C@H](O)/C=C/[C@@H]1[C@@H](C/C=C\CCCC(=O)OC)[C@@H](O)C[C@H]1O	-6	7	-39	46*	0	43*	-2
SMILES	HCV NS3 hel inh	PP5 inh	FID counter	PP1 counter	HIF activator	PP1 inh confirm	PP5 counter
CC(=O)c1sc(N/N=C2\CC3CC2C(C)C3(C)C)nc1C (stereo not given)	-9	4	-11	2	0	x	x
O=C(O)CCC(=O)N1CCc2cc(S(=O)(=O)N(CCc3ccccc3)Cc3ccccc3)ccc21	-6	4	-35	20*	0	15*	-4
N#Cc1c(SCC(=O)Nc2nncs2)sc2c(O)cc(=O)[nH]c12	24	-2	-18	42*	0	10	6
CNc1cc(CSC)nc(SCc2ccc(Cl)c(Cl)c2)n1	2	6	-5	25*	0	10	3
N#Cc1cc(O)c(-n2nnc3ccccc32)cc1C#N	5	0	9	-4	0	x	x
CCN1CCN(c2ccc(NC(=O)c3ccc(Cl)c(N4CCCC4=O)c3)cc2)CC1	-8	0	2	-1	1	x	x
COc1ccc(OC)c(S(=O)(=O)Nc2ccc(-c3ccc4nncn4n3)cc2)c1	x	-3	x	-4	0	x	x
CC(C)(C)OC(=O)N1CCC2(CC1)C(C#N)=C(N)OC1=C2C(=O)CCC1	-4	0	0	-1	0	x	x
COc1ccc(S(=O)(=O)n2nc(OC(=O)c3cccs3)cc2NC(=O)c2cccs2)cc1	23	1	-27	1	1	x	x
CN1CCN(c2nc3nonc3nc2N2CCN(C)CC2)CC1	0	2	8	0	0	x	x
COc1ccc(-n2c3c(cc(C(=O)NNc4ccccc4C)c2=O)C(=O)CC(C)(C)C3)cc1	-1	1	-1	18*	0	1	-3
CCOC(=O)N1CCN(S(=O)(=O)c2ccc(C(=O)NNc3nc4cc(C)cc(C)c4s3)cc2)CC1	-6	6	-24	19*	3	26*	1
Cc1ccc(C(=O)c2oc3nc(C)cc(C)c3c2N)cc1	-5	3	3	21*	0	-4	-7
COc1ccccc1/C=C1\SC(=S)N(CCC(=O)Nc2ccc(C(=O)O)c(O)c2)C1=O	3	3	38*	27*	0	14	1
Cc1ccc(C)c(S(=O)(=O)N2CCN(Cc3cc4c(cc3O)OCO4)CC2)c1	x	2	x	-3	x	x	x

From PubChem BioAssay
